Experiments:
[1] = biological target: T1, Human immunodeficiency virus type 1 reverse transcriptase (Human immunodeficiency virus 1, UniProt Q72547); test: Inhibitory activity against human immunodeficiency virus (HIV) - 1 reverse transcriptase with rCdG as the template primer
Summary of the method: (§1)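 Reactions stopped with ice-cold 10% trichloroacetate, filtered through GF/C membrane, washed with ethanol, radiolabel counted by Cerenkov counting. AZTTP and nevirapine as positive controls; IC50 reported.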

[2] = biological target: Human immunodeficiency virus type 1 protease (Human immunodeficiency virus 1, UniProt Q72874); test: The compound is evaluated for the inhibitory against HIV -1 protease, a 30% inhibition of HIV-1 protease was observed at a concentration of 100 uM
[3] = The compound is evaluated for the therapeutic index, which is the CC50 divided by the EC50; assay type: functional
Summary of the method: (§2)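 XTT cytoprotection assay in CEM-SS cells infected with HIV-1 RF, with uninfected cultures for cytotoxicity, in presence of fetal calf serum. Data as percent of uninfected drug-free control. EC50 is 50% protection from cytopathicity; CC50 is 50% cell death in uninfected cells; TI = CC50/EC50. Triplicates on each of two sister plates, plate EC50s averaged. Confirmed by supernatant RT and p24.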

[4] = biological target: Human immunodeficiency virus type 1 integrase (Human immunodeficiency virus 1, UniProt Q7ZJM1); test: The compound is evaluated for the inhibitory against HIV -1 integrase. NI refers to no inhibition.
[5] = biological target: T1, Human immunodeficiency virus type 1 reverse transcriptase; test: The compound is evaluated for the inhibitory against HIV -1 reverse transcriptase with rAdT as the template primer.; summary of the method: as §1
[6] = test system: CEM-SS; test: Inhibitory concentration for cytopathicity of HIV-1 in CEM-SS cells; assay type: functional, cell-based; conditions: Homo sapiens; summary of the method: as §2
[7] = biological target: Human immunodeficiency virus 1 nucleocapsid (Human immunodeficiency virus 1, UniProt Q76059); test: Inhibition of HIV-1 Nucleocapsid protein p7 (no inhibition)
[8] = test system: CCRF-CEM; test: The compound is evaluated for the cytotoxic concentration for the mock-infected CEM cells; assay type: functional; conditions: Homo sapiens; summary of the method: as §2
[9] = test system: CEM-SS; test: Inhibitory concentration for cytopathicity of HIV-1 RF in CEM-SS cells; NA means there was no observed inhibition of HIV-1 cytopathicity up to the cytotoxic concentration in uninfected cells.; assay type: functional, cell-based; summary of the method: as §2
[10] = test system: CEM-SS; test: The compound is evaluated for the therapeutic index, which is the CC50 divided by the EC50.; assay type: functional; summary of the method: as §2

Sequence of Human immunodeficiency virus type 1 integrase (Q7ZJM1 whole entry): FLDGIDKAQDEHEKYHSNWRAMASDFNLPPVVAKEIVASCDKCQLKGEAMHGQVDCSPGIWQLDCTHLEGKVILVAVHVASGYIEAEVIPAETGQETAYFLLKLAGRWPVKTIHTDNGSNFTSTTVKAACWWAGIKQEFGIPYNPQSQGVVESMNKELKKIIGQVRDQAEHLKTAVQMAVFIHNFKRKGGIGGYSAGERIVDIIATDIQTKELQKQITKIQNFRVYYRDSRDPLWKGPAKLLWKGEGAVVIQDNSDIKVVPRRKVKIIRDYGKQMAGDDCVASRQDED
Sequence of Human immunodeficiency virus 1 nucleocapsid (Q76059 whole entry): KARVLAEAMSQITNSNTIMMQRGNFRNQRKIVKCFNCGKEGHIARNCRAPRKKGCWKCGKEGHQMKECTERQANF

Compound	IC50 [1] [µM]	IC50 [2] [µM]	TI [3]	IC50 [4]	IC50 [5] [µM]	EC50 [6] [µM]	IC50 [7]	CC50 [8] [µM]	EC50 [9]	TI [10]
COC(=O)c1cc(C(=CCCN=[N+]=[N-])c2cc(Cl)c(OC)c(C(=O)OC)c2)cc(Cl)c1OC	2	> 100	155	No inhibition	9.9	0.27	Not Active	41.8		
CC1(C)OC(=O)c2cc(C(=CCCBr)c3cc(Cl)c4c(c3)C(=O)OC(C)(C)O4)cc(Cl)c2O1	> 100							176	Not Active	
COC(=O)c1cc(C(=CCCN)c2cc(Cl)c(OC)c(C(=O)OC)c2)cc(Cl)c1OC	63							15	Not Active	
COC(=O)c1cc(C(=CCCOS(C)(=O)=O)c2cc(Cl)c(OC)c(C(=O)OC)c2)cc(Cl)c1OC	96							6.9	Not Active	
COC(=O)c1cc(C(=CC(=O)O)c2cc(Cl)c(OC)c(C(=O)OC)c2)cc(Cl)c1OC	> 100							48	Not Active	
COC=C(c1cc(Br)c(OC)c(C(=O)OC)c1)c1cc(Br)c(OC)c(C(=O)OC)c1	> 100							22	Not Active	
CCCCCC1OC1(c1cc(Br)c(OC)c(C(=O)OC)c1)c1cc(Br)c(OC)c(C(=O)OC)c1 (centres undefined)	5.6							> 100	Not Active	
C=C(c1cc(Br)c(OC)c(C(=O)OC)c1)c1cc(Br)c(OC)c(C(=O)OC)c1	> 100							316	Not Active	
CC=C(c1cc(Br)c(OC)c(C(=O)OC)c1)c1cc(Br)c(OC)c(C(=O)OC)c1	26							10	Not Active	
COC(=O)C=C(c1cc(Cl)c(OC)c(C(=O)OC)c1)c1cc(Cl)c(OC)c(C(=O)OC)c1	16							25	Not Active	
COC(=O)c1cc(C(=CCCO)c2cc(Cl)c(OC)c(C(=O)OC)c2)cc(Cl)c1OC	> 100					8.6		16.8		2
